# Measured values collected from several papers.
# Compare with care: the assays were run in different laboratories.
# CDK4: Cyclin-dependent kinase 4 (CDK4, Homo sapiens, UniProt P11802)
# CDK4 with cyclin D3: Cyclin-dependent kinase 4, with cyclin D3 (CDK4, Homo sapiens, UniProt P11802)
# CDK4 with cyclin D1: Cyclin-dependent kinase 4, with cyclin D1 (CDK4, Homo sapiens, UniProt P11802)
SMILES,target,assay,setting,endpoint,result
CCOC(=O)[C@H]1Cc2c(cc([N+](=O)[O-])cc2[N+](=O)[O-])[C@H](O)[C@]12C(=O)Nc1cccc(Br)c12,CDK4,"cell-free assay, inhibitor, TR-FRET",1 µM,inhibition,29.4%
O=c1[nH]c2ccccc2n1C1CCN(Cc2ccc(-c3[nH]c4cc5ncnc5cc4nc3-c3ccccc3)cc2)CC1,CDK4 with cyclin D3,cell-free assay,0.5 µM,remaining signal,99.7%
CCOC(=O)[C@H]1Cc2c(cc([N+](=O)[O-])cc2[N+](=O)[O-])[C@H](O)[C@]12C(=O)Nc1ccc([N+](=O)[O-])cc12,CDK4,"cell-free assay, inhibitor, TR-FRET",1 µM,inhibition,37.9%
N#CC1(c2ccccn2)CCN(Cc2cc(C(=O)O)c(=O)n3ccccc23)CC1,CDK4 with cyclin D3,"cell-free assay, competition with immobilised ligand",1 µM,remaining binding,82%
CC(C)(C)c1cc(C=C(C#N)C#N)cc(Br)c1O,CDK4 with cyclin D1,"enzyme activity, inhibitor",0.5 µM,remaining activity,115%
Cc1nn(C)cc1-c1nc2c(N3CCN(Cc4ccc(Cl)cc4)CC3)c(Cl)cnc2[nH]1,CDK4 with cyclin D3,"binding, competition with immobilised ligand",1 µM,remaining binding,74%
Cn1cncc1[C@](O)(COc1ccc(C#N)cc1-c1ccc(OC(F)(F)F)cc1)c1ccc(C#N)cc1,CDK4 with cyclin D1,"cell-free assay, competition with immobilised ligand",1 µM,remaining binding,100%
Nc1ncc(-c2nc(N3CCOCC3)nc(N3CCOCC3)n2)c(C(F)F)n1,CDK4 with cyclin D3,"binding, competition with immobilised ligand",10 µM,remaining binding,87%
